# From ChEMBL document CHEMBL4354817, “4-(3-Aminoazetidin-1-yl)pyrimidin-2-amines as High-Affinity Non-imidazole Histamine H3 Receptor Agonists with in Vivo Central Nervous System Activity” (J Med Chem, 2019)
# Active and inactive are the calls of the source. No cut-off for these calls is given here.
# Assays:
# Histamine H3 receptor [1] = molecular target: T1, Histamine H3 receptor (Homo sapiens, UniProt Q9Y5N1); experiment: Displacement of [3H]NAMH from human H3R expressed in HEK293T cells incubated for 2 hrs by microbeta scintillation counting analysis; format: cell-based
# Outline: (§1)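 Homogenates of HEK293T cells transiently expressing hH3R or mH3R, harvested 48 h post-transfection, incubated with 2 nM [3H]NAMH and increasing unlabeled ligand in 50 mM Tris–HCl pH 7.4, 2 h at 25 °C. Rapid filtration over 0.5% PEI-coated GF/C filters, scintillation counting. One-site fit; IC50 converted to pKi by Cheng–Prusoff; three experiments in triplicate.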
# Histamine H3 receptor [2] = molecular target: T1, Histamine H3 receptor; experiment: Agonist activity at human H3R expressed on HEK293T cells assessed as inhibition of forskolin-induced CRE-driven luciferase activity co-incubated with forskolin for 6 hrs and measured after 30 mins by CRE-luciferase reporter gene assay; format: functional
# Outline: (§2)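 HEK293T cells transiently transfected (PEI method) in suspension with receptor cDNA (1000 ng), CRE-luciferase (2500 ng) and empty pcDEF3; 50.000 cells/well on poly-L-lysine, grown 24 h. Stimulated with increasing ligand concentrations plus 1 μM forskolin, 37 °C, 5% CO2, 6 h. Luciferase reagent (ATP, D-luciferin) added, luminescence read after 30 min at 37 °C. Nonlinear regression; α relative to histamine; three experiments in triplicate.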
# Histamine H3 receptor [3] = molecular target: T1, Histamine H3 receptor; experiment: Intrinsic activity at human H3R expressed on HEK293T cells assessed as activation of forskolin-induced CRE-driven luciferase activity co-incubated with forskolin for 6 hrs and measured after 30 mins by CRE-luciferase reporter gene assay relative to histamine; format: functional; outline: as §2
# Histamine H3 receptor [4] = molecular target: T1, Histamine H3 receptor; experiment: Agonist activity at recombinant human H3R expressed on cells incubated for 60 mins by [35S]GTPgammaS binding assay; format: functional
# Histamine H3 receptor [5] = molecular target: T1, Histamine H3 receptor; experiment: Displacement of [3H]-N-alpha-methylhistamine from human histamine H3 receptor expressed in CHO cells incubated for 40 min by liquid scintillation counting analysis; format: cell-based
# Mus musculus [6] = experiment: Effect on social recognition in C57Bl6 mouse assessed as change in behavior at 5 mg/kg, ip administered 30 mins prior to training trial; format: ADME, organism-based; details: in vivo, 0.5 h
# Outline: (§3)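 Male C57Bl6 mice, 8–9 weeks. Session 1: 10 min arena habituation with two empty wire cups. 24 h later, 10 min with juvenile (4–5 weeks) under one cup; 1 h later, 10 min test with familiar plus novel juvenile. 5 mg/kg or vehicle i.p. 30 min before second session. Blind video scoring of exploration; sociability and discrimination indices; 10–11 mice/group.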
# Histamine H4 receptor [7] = molecular target: T2, Histamine H4 receptor (Homo sapiens, UniProt Q9H3N8); experiment: Displacement of [3H]histamine from human H4R expressed in HEK293T cells incubated for 2 hrs by microbeta scintillation counting analysis
# Histamine H4 receptor [8] = molecular target: T3, Histamine H4 receptor (Mus musculus, UniProt Q91ZY2); experiment: Displacement of [3H]histamine from mouse H4R expressed in HEK293T cells incubated for 2 hrs by microbeta scintillation counting analysis; format: cell-based
# T3 sequence (Q91ZY2 whole entry): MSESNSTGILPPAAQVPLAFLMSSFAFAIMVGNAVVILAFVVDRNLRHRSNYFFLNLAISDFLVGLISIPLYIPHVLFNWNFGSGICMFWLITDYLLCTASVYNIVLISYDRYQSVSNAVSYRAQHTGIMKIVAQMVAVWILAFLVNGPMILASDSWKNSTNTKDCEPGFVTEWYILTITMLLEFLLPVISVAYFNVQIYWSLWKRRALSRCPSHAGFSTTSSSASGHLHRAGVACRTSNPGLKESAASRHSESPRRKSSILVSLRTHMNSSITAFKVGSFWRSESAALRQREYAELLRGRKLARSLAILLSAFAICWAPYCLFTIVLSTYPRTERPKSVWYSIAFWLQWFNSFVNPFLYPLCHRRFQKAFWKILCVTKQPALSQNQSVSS
# Outline: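 mH4R-expressing HEK293T homogenates incubated with 30 nM [3H]histamine and increasing unlabeled ligand in 50 mM Tris–HCl pH 7.4, 2 h at 25 °C. Filtered over 0.5% PEI-coated GF/C filters; bound radioactivity counted. One-site fit, Cheng–Prusoff conversion to pKi.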
# Histamine H4 receptor [9] = molecular target: T3, Histamine H4 receptor; experiment: Agonist activity at mouse H4R expressed on HEK293T cells assessed as inhibition of forskolin-induced CRE-driven luciferase activity co-incubated with forskolin for 6 hrs and measured after 30 mins by luciferase reporter gene assay; format: functional; outline: as §2
# Histamine H3 receptor [10] = molecular target: T4, Histamine H3 receptor (Mus musculus, UniProt P58406); experiment: Agonist activity at mouse H3R expressed on HEK293T cells assessed as inhibition of forskolin-induced CRE-driven luciferase activity co-incubated with forskolin for 6 hrs and measured after 30 mins by luciferase reporter gene assay; format: functional; outline: as §2
# Histamine H3 receptor [11] = molecular target: T1, Histamine H3 receptor; experiment: Agonist activity at human H3R expressed on HEK293T cells by [35S]GTPgammaS binding assay; format: functional
# Outline: (§4)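 [35S]GTPγS accumulation measured on homogenates of HEK293T cells transiently expressing hH3R, with increasing ligand concentrations; α expressed relative to histamine. At least three experiments in triplicate.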
# Cytochrome P450 2C9 = Cytochrome P450 2C9 (Homo sapiens, UniProt P11712); experiment: Inhibition of human CYP2C9 expressed in baculovirus infected insect cells using beetle D-luciferin as substrate preincubated for 30 mins followed by NADPH addition and measured after 30 mins by CYP450-Glo assay; format: ADME
# Cytochrome P450 3A4 = Cytochrome P450 3A4 (Homo sapiens, UniProt P08684); experiment: Inhibition of human CYP3A4 expressed in baculovirus infected insect cells using beetle D-luciferin as substrate preincubated for 30 mins followed by NADPH addition and measured after 30 mins by CYP450-Glo assay; format: ADME
# Cytochrome P450 2D6 = Cytochrome P450 2D6 (Homo sapiens, UniProt P10635); experiment: Inhibition of human CYP2D6 expressed in baculovirus infected insect cells using beetle D-luciferin as substrate preincubated for 30 mins followed by NADPH addition and measured after 30 mins by CYP450-Glo assay; format: ADME
# [12] = Half life in rat liver microsomes at 50 uM measured up to 45 mins by UPLC/MS analysis; format: ADME, Microsome; details: 0.75 h
# Mus musculus [13] = experiment: Effect on social recognition in C57Bl6 mouse assessed as change in time spent in exploring cage at 5 mg/kg, ip administered 30 mins prior to training trial; format: ADME, organism-based; details: in vivo, 0.5 h; outline: as §3
# Mus musculus [14] = experiment: Effect on social recognition in C57Bl6 mouse assessed as change in time spent with familiar juvenile at 5 mg/kg, ip administered 30 mins prior to training trial; format: ADME, organism-based; details: in vivo, 0.5 h; outline: as §3
# [15] = molecular target: Histamine H3 receptor (Mus musculus) (UniProt P58406); experiment: Intrinsic activity at mouse H3R expressed on HEK293T cells assessed as activation of forskolin-induced CRE-luciferase reporter gene activity co-incubated with forskolin for 6 hrs and measured after 30 mins by luciferase reporter gene assay; format: functional; outline: as §2
# Histamine H4 receptor [16] = molecular target: T2, Histamine H4 receptor; experiment: Agonist activity at human H4R expressed on HEK293T cells assessed as inhibition of forskolin-induced CRE-driven luciferase activity co-incubated with forskolin for 6 hrs and measured after 30 mins by CRE-luciferase reporter gene assay; format: functional; outline: as §2
# Histamine H3 receptor [17] = molecular target: T4, Histamine H3 receptor; experiment: Displacement of [3H]NAMH from mouse H3R expressed in HEK293T cells incubated for 2 hrs by microbeta scintillation counting analysis; format: cell-based; outline: as §1
# [18] = Intrinsic clearance in mouse liver microsomes at 50 uM measured up to 45 mins by UPLC/MS analysis; format: ADME, Microsome; details: read-out: CLH
# Histamine H4 receptor [19] = molecular target: T2, Histamine H4 receptor; experiment: Intrinsic activity at human H4R expressed on HEK293T cells assessed as activation of forskolin-induced CRE-driven luciferase activity co-incubated with forskolin for 6 hrs and measured after 30 mins by CRE-luciferase reporter gene assay relative to histamine; format: functional; outline: as §2
# [20] = molecular target: Histamine H2 receptor (Homo sapiens) (UniProt P25021); experiment: Agonist activity at human H2R expressed on HEK293T cells assessed as inhibition of forskolin-induced CRE-driven luciferase activity up to 10 uM pre-incubated with forskolin for 6 hrs and measured after 30 mins by luciferase reporter gene assay; format: functional
# Outline: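 HEK293T cells transfected in suspension with H2R cDNA (2500 ng), CRE-luciferase (2500 ng) and empty pcDEF3; 50.000 cells/well, grown 24 h before ligand stimulation. Luminescence read 30 min after luciferase reagent (ATP, D-luciferin) at 37 °C. Dose–response curves fitted by nonlinear regression.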
# [21] = Intrinsic clearance in rat liver microsomes at 50 uM measured up to 45 mins by UPLC/MS analysis; format: ADME, Microsome; details: read-out: CLH
# [22] = Half life in mouse liver microsomes at 50 uM measured up to 45 mins by UPLC/MS analysis; format: ADME, Microsome
# Mus musculus [23] = experiment: Effect on social recognition in C57Bl6 mouse assessed as change in time spent with novel juvenile at 5 mg/kg, ip administered 30 mins prior to training trial; format: ADME, organism-based; details: in vivo, 0.5 h; outline: as §3
# [24] = molecular target: T5, Histamine H4 receptor (Mus musculus) (UniProt Q91ZY2); experiment: Intrinsic activity at mouse H4R expressed on HEK293T cells assessed as activation of forskolin-induced CRE-luciferase reporter gene activity co-incubated with forskolin for 6 hrs and measured after 30 mins by luciferase reporter gene assay; format: functional; outline: as §2
# T5 sequence (whole entry): T3 sequence (Q91ZY2 whole entry)
# Histamine H3 receptor [25] = molecular target: T1, Histamine H3 receptor; experiment: Intrisic activity at human H3R expressed on HEK293T cells by [35S]GTPgammaS binding assay relative to histamine; format: functional; outline: as §4
# T2 sequence (Q9H3N8 whole entry): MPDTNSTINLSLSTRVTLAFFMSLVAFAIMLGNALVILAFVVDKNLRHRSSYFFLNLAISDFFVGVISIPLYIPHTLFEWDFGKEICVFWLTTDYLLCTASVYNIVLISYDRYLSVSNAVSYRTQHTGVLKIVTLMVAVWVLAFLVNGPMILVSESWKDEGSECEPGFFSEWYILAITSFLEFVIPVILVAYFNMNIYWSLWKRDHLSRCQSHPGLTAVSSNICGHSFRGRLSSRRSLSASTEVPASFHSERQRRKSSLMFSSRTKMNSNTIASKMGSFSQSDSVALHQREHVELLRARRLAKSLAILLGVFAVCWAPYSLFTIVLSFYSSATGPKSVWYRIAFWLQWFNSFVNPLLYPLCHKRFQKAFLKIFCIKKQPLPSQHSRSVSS
# T1 sequence (Q9Y5N1 whole entry): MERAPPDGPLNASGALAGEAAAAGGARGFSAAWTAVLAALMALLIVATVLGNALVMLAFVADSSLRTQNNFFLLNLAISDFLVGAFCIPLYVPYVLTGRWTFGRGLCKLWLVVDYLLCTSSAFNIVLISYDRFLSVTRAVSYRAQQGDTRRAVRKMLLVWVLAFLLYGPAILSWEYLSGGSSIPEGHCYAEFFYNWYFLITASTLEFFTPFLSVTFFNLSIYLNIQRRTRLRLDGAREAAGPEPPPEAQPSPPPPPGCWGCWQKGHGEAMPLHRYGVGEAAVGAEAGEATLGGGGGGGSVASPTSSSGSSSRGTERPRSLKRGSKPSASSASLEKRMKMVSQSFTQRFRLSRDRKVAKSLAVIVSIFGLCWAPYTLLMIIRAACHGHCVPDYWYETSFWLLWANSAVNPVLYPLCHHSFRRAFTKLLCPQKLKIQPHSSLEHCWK
# T4 sequence (P58406 whole entry): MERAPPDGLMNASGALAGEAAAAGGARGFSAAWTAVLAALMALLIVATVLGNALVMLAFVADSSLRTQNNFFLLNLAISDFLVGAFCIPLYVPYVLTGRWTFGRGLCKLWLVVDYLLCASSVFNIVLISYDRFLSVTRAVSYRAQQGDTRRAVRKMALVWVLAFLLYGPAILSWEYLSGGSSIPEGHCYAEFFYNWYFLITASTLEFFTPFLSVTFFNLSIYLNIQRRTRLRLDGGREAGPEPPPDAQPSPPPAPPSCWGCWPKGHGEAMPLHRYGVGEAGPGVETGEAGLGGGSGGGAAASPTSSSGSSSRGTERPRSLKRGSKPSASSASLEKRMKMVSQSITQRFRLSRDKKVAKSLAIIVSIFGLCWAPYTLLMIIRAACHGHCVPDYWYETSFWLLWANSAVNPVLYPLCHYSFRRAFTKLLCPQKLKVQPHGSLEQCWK
# Cytochrome P450 2C9, sequence (P11712 whole entry): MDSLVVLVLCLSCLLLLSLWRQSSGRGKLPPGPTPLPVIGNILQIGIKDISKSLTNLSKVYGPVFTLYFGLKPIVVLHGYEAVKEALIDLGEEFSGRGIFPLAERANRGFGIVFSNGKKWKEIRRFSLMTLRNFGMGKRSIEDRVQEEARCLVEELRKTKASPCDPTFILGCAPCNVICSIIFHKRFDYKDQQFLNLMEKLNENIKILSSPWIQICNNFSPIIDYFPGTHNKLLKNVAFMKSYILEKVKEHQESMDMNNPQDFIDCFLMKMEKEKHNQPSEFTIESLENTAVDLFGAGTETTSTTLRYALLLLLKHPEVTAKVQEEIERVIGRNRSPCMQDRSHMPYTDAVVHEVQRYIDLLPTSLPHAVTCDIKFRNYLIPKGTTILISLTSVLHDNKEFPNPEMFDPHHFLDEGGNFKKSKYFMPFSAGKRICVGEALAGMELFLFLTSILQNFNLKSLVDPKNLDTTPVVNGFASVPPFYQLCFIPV
# Histamine H3 receptor (Mus musculus), sequence (P58406 whole entry): as the sequence (P58406 whole entry) above
# Cytochrome P450 2D6, sequence (P10635 whole entry): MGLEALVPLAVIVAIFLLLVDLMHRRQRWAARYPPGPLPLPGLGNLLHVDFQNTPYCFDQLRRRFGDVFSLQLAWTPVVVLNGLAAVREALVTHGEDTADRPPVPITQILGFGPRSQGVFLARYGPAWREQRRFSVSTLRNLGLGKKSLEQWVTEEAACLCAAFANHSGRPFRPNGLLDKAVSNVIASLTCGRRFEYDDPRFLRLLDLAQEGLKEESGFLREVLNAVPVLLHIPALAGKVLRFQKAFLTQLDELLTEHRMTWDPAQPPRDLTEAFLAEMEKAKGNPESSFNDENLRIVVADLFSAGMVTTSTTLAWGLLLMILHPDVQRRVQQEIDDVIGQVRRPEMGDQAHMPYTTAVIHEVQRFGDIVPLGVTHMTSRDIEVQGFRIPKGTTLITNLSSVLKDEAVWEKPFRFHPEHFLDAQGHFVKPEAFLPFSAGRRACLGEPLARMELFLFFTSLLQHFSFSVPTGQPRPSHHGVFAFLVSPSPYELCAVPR
# Histamine H2 receptor (Homo sapiens), sequence (P25021 whole entry): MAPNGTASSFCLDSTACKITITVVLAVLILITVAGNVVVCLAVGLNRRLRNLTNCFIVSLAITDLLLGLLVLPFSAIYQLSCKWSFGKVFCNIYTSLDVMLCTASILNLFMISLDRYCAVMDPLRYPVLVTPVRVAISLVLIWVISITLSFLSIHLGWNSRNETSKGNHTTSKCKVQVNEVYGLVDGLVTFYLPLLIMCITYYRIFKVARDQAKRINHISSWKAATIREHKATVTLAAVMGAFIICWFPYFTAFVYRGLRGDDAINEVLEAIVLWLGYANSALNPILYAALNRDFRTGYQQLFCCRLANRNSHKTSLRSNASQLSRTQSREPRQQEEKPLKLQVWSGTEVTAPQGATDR
# Cytochrome P450 3A4, sequence (P08684 whole entry): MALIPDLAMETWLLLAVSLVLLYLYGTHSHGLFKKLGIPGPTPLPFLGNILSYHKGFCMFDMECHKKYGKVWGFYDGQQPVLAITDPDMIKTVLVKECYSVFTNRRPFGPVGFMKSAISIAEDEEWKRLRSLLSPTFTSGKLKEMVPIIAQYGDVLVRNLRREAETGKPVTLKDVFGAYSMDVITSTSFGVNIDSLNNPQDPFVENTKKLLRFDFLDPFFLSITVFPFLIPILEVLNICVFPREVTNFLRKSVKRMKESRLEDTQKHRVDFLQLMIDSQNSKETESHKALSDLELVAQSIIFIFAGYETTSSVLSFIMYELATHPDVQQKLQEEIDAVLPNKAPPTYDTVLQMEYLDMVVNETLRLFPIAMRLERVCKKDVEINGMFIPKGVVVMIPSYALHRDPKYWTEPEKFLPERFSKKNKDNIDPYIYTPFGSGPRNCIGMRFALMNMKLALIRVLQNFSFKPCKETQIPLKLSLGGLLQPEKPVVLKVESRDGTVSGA
compound,measurement,setting,value
CCNC1CN(c2cc(C(C)C)nc(N)n2)C1,Ki,Histamine H3 receptor [1],0.1 µM
same,EC50,Histamine H3 receptor [2],0.158 µM
same,Intrinsic activity,Histamine H3 receptor [3],0.3
CC(C)CNC1CN(c2ccnc(N)n2)C1,Ki,Histamine H3 receptor [1],0.0398 µM
same,EC50,Histamine H3 receptor [2],0.00501 µM
same,Intrinsic activity,Histamine H3 receptor [3],1.1
CCC(C)NC1CN(c2ccnc(N)n2)C1 (racemic),Ki,Histamine H3 receptor [1],0.0126 µM
same,EC50,Histamine H3 receptor [2],0.002 µM
same,Intrinsic activity,Histamine H3 receptor [3],1.1
CCCCC(=O)O[C@H]1C[C@@H]2C[C@H]3[C@](NC)(CN2[C@@H](C)C1)C[C@]1(C(=O)Nc2c(C(=O)[C@H]4OC4(C)C)cccc21)[C@]3(C)C=O,EC50,Histamine H3 receptor [4],0.126 µM
same,Ki,Histamine H3 receptor [5],0.0501 µM
CCNC1CN(c2cc(C)nc(N)n2)C1,Ki,Histamine H3 receptor [1],0.0794 µM
same,EC50,Histamine H3 receptor [2],0.0126 µM
same,Intrinsic activity,Histamine H3 receptor [3],1
Nc1nccc(N2CC(N)C2)n1,Ki,Histamine H3 receptor [1],0.0158 µM
same,EC50,Histamine H3 receptor [2],0.00501 µM
same,Intrinsic activity,Histamine H3 receptor [3],1.1
CC(C)c1cc(N2CC(N)C2)nc(N)n1,Ki,Histamine H3 receptor [1],0.2 µM
same,EC50,Histamine H3 receptor [2],0.0794 µM
same,Intrinsic activity,Histamine H3 receptor [3],0.7
CCN(CC)C1CN(c2ccnc(N)n2)C1,Ki,Histamine H3 receptor [1],0.0631 µM
same,EC50,Histamine H3 receptor [2],0.00794 µM
same,Intrinsic activity,Histamine H3 receptor [3],1.2
CCc1cc(N2CC(NC)C2)nc(N)n1,Ki,Histamine H3 receptor [1],0.0501 µM
same,EC50,Histamine H3 receptor [2],0.0251 µM
same,Intrinsic activity,Histamine H3 receptor [3],0.8
CCCCNC1CN(c2ccnc(N)n2)C1,Ki,Histamine H3 receptor [1],0.0158 µM
same,EC50,Histamine H3 receptor [2],0.000794 µM
same,Intrinsic activity,Histamine H3 receptor [3],1.2
CCCNC1CN(c2ccnc(N)n2)C1.O.O=C(O)/C=C/C(=O)O,Activity,Mus musculus [6],Non-Toxic
same,Ki,Histamine H4 receptor [7],0.00794 µM
same,Ki,Histamine H4 receptor [8],0.0158 µM
same,EC50,Histamine H4 receptor [9],0.001 µM
same,EC50,Histamine H3 receptor [10],0.0001 µM
same,EC50,Histamine H3 receptor [11],0.00398 µM
same,IC50,Cytochrome P450 2C9,> 25 µM
same,IC50,Cytochrome P450 3A4,> 25 µM
same,IC50,Cytochrome P450 2D6,> 25 µM
same,t1/2,[12],3.98 h
same,Activity,Mus musculus [13],Non-Toxic
same,Activity,Mus musculus [14],Non-Toxic
same,Intrinsic activity,[15],1.2
same,EC50,Histamine H4 receptor [16],0.00316 µM
same,Ki,Histamine H3 receptor [1],0.00316 µM
same,Ki,Histamine H3 receptor [17],0.001 µM
same,CLint scaled at 50 µM,[18],20.7 mL/min/kg
same,Intrinsic activity,Histamine H4 receptor [19],1.1
same,Activity,[20],inactive
same,EC50,Histamine H3 receptor [2],0.000316 µM
same,CLint scaled at 50 µM,[21],7.9 mL/min/kg
same,Intrinsic activity,Histamine H3 receptor [3],1.2
same,half-life at 50 µM,[22],2.18 h
same,Activity,Mus musculus [23],Non-Toxic
same,Intrinsic activity,[24],1.1
same,Intrinsic activity,Histamine H3 receptor [25],0.5
CNC1CN(c2cc(C)nc(N)n2)C1,Ki,Histamine H3 receptor [1],0.0316 µM
same,EC50,Histamine H3 receptor [2],0.01 µM
same,Intrinsic activity,Histamine H3 receptor [3],0.8
